Compound activity (PubChem BioAssay)
An excerpt weighted towards active compounds, which were near 2.3% of everything screened.
PAD4 FP inh: blocks human protein arginine deiminase 4 | Q9UM07 | recombinant PAD4, RCA probe fluorescence polarization | inhibition, % at 6.36 µM | 0.41% of 330,000 active | AID 485272;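 active = percent inhibition above a cutoff equal to the mean of all tested compounds plus 3 SD, cut at about 15% in these data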;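 note: 0% = PAD4 with RCA probe and DMSO and 100% = probe without PAD4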
RBBP9 inhibitor: human RBBP9 hydrolase inhibition. O75884. recombinant RBBP9, FP-Rh probe fluorescence polarization. inhibition, % at 7.94 µM. 0.2% of 220,000 active. AID 1515;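 active = inhibition above the campaign mean of all tested compounds plus 3 SD, cut at about 14% in these data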;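 note: plate controls were DMSO wells with RBBP9 for no effect and wells lacking RBBP9 protein for full effect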
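System: RBBP9 protein / Quantity: 2.5 µM RBBP9 dispensing solution, before mixing / Also added: Serine-hydrolase probe FP-Rh, 375 nM pre-mixing / Dosing: 7.94 µM single dose, 0.794% DMSO / Timing: enzyme-compound preincubation 30 min, then probe labeling 45 min, 25 °C / Signal: FP readout at 525/598 nm / Controls: DMSO-treated enzyme wells and wells lacking RBBP9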
PME-1 inh: PME-1 (human) inhibition; Q9Y570; recombinant PME-1, FP-Rh probe fluorescence polarization; inhibition, % at 5.9 µM; 0.53% of 320,000 active; AID 2130;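 active = inhibition above the campaign mean of all compounds plus 3 SD, cut at about 26% in these data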;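 note: competitive labeling of PME-1 active site by serine hydrolase directed probe; 0% = PME-1 with DMSO and 100% = wells lacking PME-1 enzyme; inhibitors block probe labeling so polarization falls and inhibition rises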
GSTO1 counter: blocks human GSTO1 in RBBP9 counter-screen; inhibition, % at 5.96 µM; AID 1974; 1.1% of 300,000 active; recombinant GSTO1, activity-based probe fluorescence polarization;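 active = inhibition above the campaign mean inhibition plus 3 SD, cut at about 35% in these data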;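 note: 0% = GSTO1-1 with DMSO and 100% = wells lacking GSTO1-1 enzyme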
Target sequence (P78417 whole entry, looked up): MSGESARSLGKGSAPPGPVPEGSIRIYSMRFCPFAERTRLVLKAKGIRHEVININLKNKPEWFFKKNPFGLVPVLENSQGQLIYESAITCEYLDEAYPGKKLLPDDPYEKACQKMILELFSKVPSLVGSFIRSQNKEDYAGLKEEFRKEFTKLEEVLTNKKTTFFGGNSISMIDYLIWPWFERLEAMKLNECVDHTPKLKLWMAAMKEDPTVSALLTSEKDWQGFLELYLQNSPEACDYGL
Fam108B inh: blocks mouse Fam108B hydrolase in RBBP9 counter-screen | recombinant Fam108B, FP-Rh probe fluorescence polarization | inhibition, % at 9.51 µM | 0.33% of 300,000 active | AID 1947;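 active = inhibition above the screen mean inhibition plus 3 SD, computed separately per campaign, cut at about 18% in these data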;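 note: inhibitors lower polarization as less probe binds the enzyme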
PRMT1 FP inh: inhibitors of human PRMT1; Q99873; recombinant PRMT1, activity-based probe fluorescence polarization; inhibition, % at 2.79 µM; 1.3% of 370,000 active;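 active = inhibition above about 21% made by adding two undisclosed values, limit read from the data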
Target sequence (Q99873 whole entry, looked up): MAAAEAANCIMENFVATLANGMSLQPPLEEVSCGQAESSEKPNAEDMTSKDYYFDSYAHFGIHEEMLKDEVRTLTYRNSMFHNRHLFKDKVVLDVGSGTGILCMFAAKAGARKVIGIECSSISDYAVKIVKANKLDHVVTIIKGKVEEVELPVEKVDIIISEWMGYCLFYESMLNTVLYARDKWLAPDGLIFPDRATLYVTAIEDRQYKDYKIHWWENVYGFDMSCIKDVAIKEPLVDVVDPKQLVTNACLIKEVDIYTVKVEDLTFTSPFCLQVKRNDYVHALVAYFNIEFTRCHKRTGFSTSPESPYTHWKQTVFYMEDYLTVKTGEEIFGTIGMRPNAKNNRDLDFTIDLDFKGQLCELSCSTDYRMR
Numbers without * were called inactive; nt = not tested or not shown.

SMILES	PAD4 FP inh	RBBP9 inhibitor	PME-1 inh	GSTO1 counter	Fam108B inh	PRMT1 FP inh
CCN(CC)C(=O)Cn1cc(C(=O)C(=O)N2CCN(c3ccccc3)CC2)c2ccccc21	1.9	nt	-3.2	-1.4	0.3	8.2
C[n+]1cccc(C2C(C#N)=C(N)Oc3c2ccc2ccccc32)c1 (centres undefined)	-11.5	8.2	2.2	37.4*	-1.6	3.5
C/C(=N\Nc1nc2ccccc2s1)c1ccc(Br)s1	0.9	-4.4	51.5*	-2.4	-3.0	1.9
O=C1CC(N2CCN(c3ccccc3Cl)CC2)C(=O)N1c1ccccc1 (centres undefined)	3.6	-6.2	-0.3	3.9	0.0	24.1*
CCCCCCCCS(=O)c1sc2nc3c(cc2c1N)CCCC3 (centres undefined)	7.2	-4.5	6.8	-41.8	7.8	23.9*
O=C(CN1CCC(c2nc3ccccc3s2)CC1)NCc1cccs1	-8.5	-10.7	39.9*	-1.1	0.0	0.3
COCCNC(=O)/C(C#N)=C/C=C/c1ccccc1[N+](=O)[O-]	-0.8	-2.5	-3.7	43.8*	1.3	-3.4
O=C(O)CCC(C(=O)O)n1c(O)c(C2=c3ccccc3=NC2=O)sc1=S (centres undefined)	-0.5	-3.5	5.8	-4.9	1.9	23.0*
COCC(C)NC(=O)NC1(C(F)(F)F)Oc2ccc(Cl)cc2O1 (centres undefined)	0.8	-0.5	-2.7	36.5*	-2.2	2.0
Cn1cnnc1SCC(=O)Nc1sc2c(c1C(N)=O)CCC2	-3.6	4.2	2.1	35.9*	15.4	19.6
CC(C)Oc1ccc(C2C(C#N)=C(N)Oc3c2oc(CO)cc3=O)cc1 (centres undefined)	-11.9	-1.9	1.0	8.1	0.7	-1.9
NC(c1ccccc1)c1csc(NC(=O)Nc2ccc(OC(F)(F)F)cc2)n1 (centres undefined)	nt	nt	nt	nt	nt	3.0
Nc1ccc(S(=O)(=O)c2cc(O)c3ccccc3c2O)cc1	nt	nt	nt	nt	nt	23.6*
CCCCNC(=O)CC1Nc2ccccc2NC1=O (centres undefined)	-5.3	-8.4	-0.3	-0.2	-2.8	-7.4
Cc1cccc(OCc2nnc(SCC(=O)Nc3ccc(C)c(C)c3)o2)c1	-5.4	0.9	-1.9	-4.8	-7.2	-0.6
CN1CCN(NC(=O)CN2C(=O)/C(=C/c3ccccc3Cl)SC2=S)CC1	-30.1	-0.4	-22.6	-11.6	1.7	16.3
CC(Sc1nnc(NC2CC2)s1)C(=O)Nc1ccc(N2CCOCC2)cc1 (centres undefined)	nt	nt	nt	nt	nt	-0.5
Cc1cc(C)c2[nH]c(O)c(N=NC(=O)c3cc4c(s3)CCCC4)c2c1	3.0	3.0	26.4*	0.3	0.1	nt
Cc1ccc(C(C[N+](=O)[O-])c2c(-c3ccccc3O)[nH][nH]c2=O)cc1 (centres undefined)	-6.1	-4.0	-0.8	35.5*	-0.4	6.4
Cn1c(Cc2ccccc2)nnc1SCC(=O)NC1CCCC1	-0.9	nt	-4.4	7.7	-3.2	-0.6
O=C(O)Cn1c2c(c3ccccc31)CSc1ccc(Cl)cc1-2	-0.4	nt	-1.9	9.9	2.2	77.7*
Cc1ccc(S(=O)(=O)Nc2ccccc2)cc1[N+](=O)[O-]	nt	nt	nt	nt	nt	-2.0
COc1ccc2c(c1O)C(=O)c1ccccc1C2=O	10.6	-9.1	-1.0	0.4	1.8	nt
O=C(CSc1nnc(Cc2ccccc2)n1Cc1ccco1)NC1CCCC1	-4.6	-10.8	-2.7	10.4	1.1	22.2*
COc1ccccc1/C=C/C=N/n1c(-c2ccc(C)cc2)n[nH]c1=S	-1.6	-1.2	1.1	9.3	7.0	22.3*
SMILES	PAD4 FP inh	RBBP9 inhibitor	PME-1 inh	GSTO1 counter	Fam108B inh	PRMT1 FP inh
Cc1ccc(C(=O)NNC(=O)c2ccncc2)cc1C	1.8	nt	0.7	-1.7	-0.8	-2.8
COc1ccc(OCC(=O)Sc2ccc(C)cc2)cc1	4.5	-5.5	-3.6	13.3	4.5	33.4*
CC(C)c1onc(C(=O)NCc2ccccc2)c1[N+](=O)[O-]	-2.2	-8.9	-0.2	37.5*	0.0	1.6
O=C1C(=O)N(CCS(=O)(=O)c2ccccc2)c2ccc(F)cc21	-6.1	nt	-1.9	35.9*	-1.2	1.3
O=C(CN1CCN(c2ccc(F)cc2)CC1)Nc1ccc2c(c1)OCCO2	2.4	nt	-1.8	0.2	-0.1	1.0
Cc1cc(C)nc(Nc2cccc(C(F)(F)F)c2)n1	-1.1	nt	2.9	36.4*	-2.7	2.5
CCCC(=O)Nc1ccc2nc(SCC(=O)Nc3nccs3)sc2c1	-0.8	5.9	-7.4	4.4	-2.9	1.7
O=C(NC(=S)NCc1ccccc1)c1ccccc1F	2.2	-5.1	3.4	-0.4	-3.0	3.5
CCOC(=O)c1sc(NC(=O)c2cccs2)cc1C	-4.8	-3.1	2.9	-11.2	5.4	-0.3
COC(=O)[C@]12C[C@H](CC(=O)NCc3ccccc3)C(=O)N(Cc3ccco3)C1=C[C@H](C1CCCC1)O[C@@H]2C	nt	nt	nt	nt	nt	-4.1
Oc1c(Br)cc(Br)c2cccnc12	nt	nt	nt	nt	nt	0.1
COCC(C)NC(=O)NC(=O)c1ccc(Cl)cc1 (centres undefined)	-4.6	-6.5	-2.2	6.8	-1.6	-1.6
Nc1ccc2c(c1)-c1ccccc1S(=O)(=O)N2	5.5	8.2	-3.4	36.8*	3.1	22.2*
CC1(OC(=O)c2ccc(Cl)nc2)C(=O)C=C2C=C(C3CC3)OC=C2C1=O (centres undefined)	13.6	nt	25.2	23.9	19.6*	nt
CCOc1ccc(NC(=S)NNc2ccnc3cc(Cl)ccc23)cc1	2.1	1.3	38.4*	14.6	5.2	8.7
CCC(CC)C(=O)OCC(=O)NC12CC3CC(CC(C3)C1)C2	-4.0	-1.6	3.8	36.8*	-4.3	0.7
CC(C)(C)S(=O)(=O)c1cnc2c(-c3ccc(F)cc3)cnn2c1N	-1.2	-4.0	1.4	-1.2	3.3	-2.8
COc1ccc(CNC(=O)C(c2ccncc2)N(C(=O)Cc2cccs2)c2ccccc2)cc1 (centres undefined)	nt	1.3	nt	nt	nt	2.8
O=[N+]([O-])c1cccc(C2CC(c3ccccc3)=NN2c2ccccc2)c1 (centres undefined)	5.6	nt	-4.0	7.4	6.0	4.2
COc1cccc(-c2cc(C(F)(F)F)n3ncc(C(=O)N4CCc5ccccc5C4)c3n2)c1	-3.4	-4.4	2.3	3.0	2.5	-1.3
O=C(CSc1nnc(-c2cnccn2)n1Cc1ccco1)c1ccc2ccccc2c1	-4.4	-9.1	-0.9	37.6*	-2.7	1.4
Cc1cccc(NC(=O)CSCc2cc(=O)n3nc(C4CC4)sc3n2)c1	-1.4	nt	2.6	1.1	2.2	-0.7
S=c1[nH]nc(-c2ccccc2)n1/N=C/c1cccc(Cl)c1	-2.1	nt	8.7	16.8	0.3	17.4
N#CC1=C2SCN(Cc3ccco3)CN2C(=O)CC1c1cccc2ccccc12 (centres undefined)	-2.0	-8.1	-0.8	5.0	-1.4	30.2*
O=[N+]([O-])c1ccc(-c2ccc(/C=N/c3c(-c4ccco4)nc4ccccn34)o2)cc1	-1.3	0.5	0.9	3.5	-2.5	22.9*
CC(C)n1c(=S)[nH]c2scc(-c3cccs3)c2c1=O	-12.6	-8.6	-1.9	16.2	14.5	8.6
